ChEMBL document CHEMBL1137637, “Quinuclidine derivatives as potential antiparasitics” (Antimicrob Agents Chemother, 2007)

Assays:
Leishmania amazonensis [1] = assay: Inhibition of sterol biosynthesis in Leishmania mexicana amazonensis promastigotes assessed as reduction in exogenous cholesterol level at 3 uM after 96 hrs by gas-liquid chromatography; type: functional; set-up: scale not given: the % may be the effect or the level left
Method in brief: (§1)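 L. mexicana promastigotes exposed to compound for 96 h. Total lipids extracted and neutral sterols separated from polar lipids by silicic acid column chromatography. Sterols analysed by TLC and by quantitative capillary gas-liquid chromatography with mass spectrometry. Composition expressed as mass % of free sterols, compared with untreated control.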

[2] = biological target: T1, Farnesyltransferase, putative (Leishmania major, UniProt Q4Q5W4); assay: Inhibition of Leishmania major recombinant squalene synthase expressed in Escherichia coli by liquid scintillation counter
T1 sequence (Q4Q5W4 whole entry): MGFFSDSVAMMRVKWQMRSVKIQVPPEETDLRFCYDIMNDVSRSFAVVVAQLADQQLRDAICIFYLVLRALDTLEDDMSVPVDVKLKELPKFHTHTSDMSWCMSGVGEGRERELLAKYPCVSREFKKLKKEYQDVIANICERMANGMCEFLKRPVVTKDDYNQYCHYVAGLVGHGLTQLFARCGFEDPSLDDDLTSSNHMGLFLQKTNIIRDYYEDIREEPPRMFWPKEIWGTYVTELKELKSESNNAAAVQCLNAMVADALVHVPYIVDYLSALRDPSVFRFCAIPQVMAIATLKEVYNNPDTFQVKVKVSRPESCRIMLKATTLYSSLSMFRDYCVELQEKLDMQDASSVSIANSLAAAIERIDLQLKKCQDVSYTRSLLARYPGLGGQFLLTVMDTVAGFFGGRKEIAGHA
Method in brief: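 Soluble E. coli extract expressing L. major SQS truncated by 16 N-terminal and 40 C-terminal residues. Buffer: 50 mM phosphate pH 7.4, 20 mM MgCl2, 5 mM CHAPS, 1% Tween 80, 10 mM DTT, BSA, 0.25 mM NADPH, and a glucose-6-phosphate/G6PDH regenerating system. Substrate 0.5 μM radiolabelled farnesyl pyrophosphate. Squalene band counted by scintillation. IC50 from hyperbolic plot of five concentrations in duplicate, usually run twice.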

Leishmania amazonensis [3] = assay: Inhibition of sterol biosynthesis in Leishmania mexicana amazonensis promastigotes assessed as reduction in endogenous 5-dehydro episterol level at 3 uM after 96 hrs by gas-liquid chromatography; type: functional; set-up: scale not given: the % may be the effect or the level left; method in brief: as §1
Leishmania amazonensis [4] = assay: Inhibition of sterol biosynthesis in Leishmania mexicana amazonensis promastigotes assessed as reduction in exogenous cholesterol level at 1 uM after 96 hrs by gas-liquid chromatography; type: functional; set-up: scale not given: the % may be the effect or the level left; method in brief: as §1
[5] = biological target: T2, Farnesyltransferase, putative (Trypanosoma cruzi (strain CL Brener), UniProt Q4CXF7); assay: Inhibition of Trypanosoma cruzi squalene synthase
T2 sequence (Q4CXF7 whole entry): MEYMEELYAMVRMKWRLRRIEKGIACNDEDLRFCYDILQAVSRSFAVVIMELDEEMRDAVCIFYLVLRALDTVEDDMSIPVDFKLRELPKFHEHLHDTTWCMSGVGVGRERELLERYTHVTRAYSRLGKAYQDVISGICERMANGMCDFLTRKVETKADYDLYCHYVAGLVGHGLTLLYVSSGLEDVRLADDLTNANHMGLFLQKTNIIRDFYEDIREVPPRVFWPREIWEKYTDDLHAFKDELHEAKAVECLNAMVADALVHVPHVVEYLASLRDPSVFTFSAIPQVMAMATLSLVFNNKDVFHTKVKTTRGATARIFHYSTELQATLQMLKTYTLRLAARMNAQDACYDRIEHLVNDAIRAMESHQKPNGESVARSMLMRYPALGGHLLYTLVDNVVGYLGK

[6] = Inhibition of Leishmania mexicana squalene synthase
Leishmania amazonensis [7] = assay: Inhibition of sterol biosynthesis in Leishmania mexicana amazonensis promastigotes assessed as reduction in endogenous episterol level at 1 uM after 96 hrs by gas-liquid chromatography; type: functional; set-up: scale not given: the % may be the effect or the level left; method in brief: as §1
Leishmania amazonensis [8] = assay: Inhibition of sterol biosynthesis in Leishmania mexicana amazonensis promastigotes assessed as reduction in endogenous 5-dehydro episterol level at 1 uM after 96 hrs by gas-liquid chromatography; type: functional; set-up: scale not given: the % may be the effect or the level left; method in brief: as §1
Leishmania amazonensis [9] = assay: Inhibition of sterol biosynthesis in Leishmania mexicana amazonensis promastigotes assessed as reduction in endogenous episterol level at 3 uM after 96 hrs by gas-liquid chromatography; type: functional; set-up: scale not given: the % may be the effect or the level left; method in brief: as §1

OC1(c2ccc(-c3ccccc3)cc2)CN2CCC1CC2 (centres undefined)
Activity (Leishmania amazonensis [1]): 39.6%
IC50 [2]: 13 nM
Activity (Leishmania amazonensis [3]): 39.6%
Activity (Leishmania amazonensis [4]): 17.5%
Ki [5]: 62 nM
Ki [6]: 12 nM
Activity (Leishmania amazonensis [7]): 16.8%
Activity (Leishmania amazonensis [8]): 65.7%
Activity (Leishmania amazonensis [9]): 20.8%
